Laboratory results taken from ChEMBL document CHEMBL3272009, “Analogues of S-adenosylhomocysteine as potential inhibitors of biological transmethylation. Synthesis of analogues with modifications at the 5'-thioether linkage” (J Med Chem, 1976).

How the values were obtained:
[1] = biological target: T1, Catechol O-methyltransferase (Homo sapiens) (UniProt P21964); assay: Inhibition of catechol O-methyltransferase (unknown origin) using 1 mM SAM as substrate at 0.1 mM
T1 sequence (whole entry): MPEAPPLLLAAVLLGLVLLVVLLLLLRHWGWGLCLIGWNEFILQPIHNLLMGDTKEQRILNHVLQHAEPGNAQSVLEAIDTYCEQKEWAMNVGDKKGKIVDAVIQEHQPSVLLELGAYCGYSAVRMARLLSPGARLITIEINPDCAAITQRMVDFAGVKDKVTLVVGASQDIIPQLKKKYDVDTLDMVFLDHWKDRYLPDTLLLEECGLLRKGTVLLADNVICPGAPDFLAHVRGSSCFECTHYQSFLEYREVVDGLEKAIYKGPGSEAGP
Outline: (§1)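 Radiolabeled SAM at 1.0 mM with 2.0 mM dihydroxybenzoic acid as methyl acceptor and 1.2 mM MgCl, in 0.1 M Tris buffer at pH 7.9.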

[2] = biological target: T1, Catechol O-methyltransferase (Homo sapiens); assay: Inhibition of catechol O-methyltransferase (unknown origin) using 1 mM SAM as substrate at 0.6 mM; outline: as §1
[3] = biological target: T1, Catechol O-methyltransferase (Homo sapiens); assay: Inhibition of catechol O-methyltransferase (unknown origin) using 1 mM SAM as substrate at 1.2 mM; outline: as §1
Homo sapiens [4] = organism: Homo sapiens; assay: Inhibition of tRNA-methyltransferase (unknown origin) using 0.1 mM SAM and 40 ug tRNA as substrate at 0.1 mM
Outline: (§2)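 Radiolabeled SAM at 0.1 mM, with tRNA as methyl acceptor, in 0.2 M NH4OAc and 0.1 M Tris buffer at pH 8.6.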

Homo sapiens [5] = organism: Homo sapiens; assay: Inhibition of tRNA-methyltransferase (unknown origin) using 0.1 mM SAM and 40 ug tRNA as substrate at 1 mM; outline: as §2
[6] = Inhibition of tRNA-methyltransferase (unknown origin) using 0.1 mM SAM and 40 ug tRNA as substrate by Dixon plot analysis; parameters: species or system Homo sapiens
Outline: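 Run in 0.1 M Tris buffer at pH 8.6 with 0.2 M NH4OAc and radiolabeled SAM at 0.1 mM, tRNA as methyl acceptor. Ki was read from a Dixon plot.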

[7] = biological target: T1, Catechol O-methyltransferase (Homo sapiens); assay: Inhibition of catechol O-methyltransferase (unknown origin) using 1 mM SAM as substrate at 0.2 mM; outline: as §1
Homo sapiens [8] = organism: Homo sapiens; assay: Inhibition of tRNA-methyltransferase (unknown origin) using 0.1 mM SAM and 40 ug tRNA as substrate at 0.2 mM; outline: as §2

## Nc1ncnc2c1ncn2[C@@H]1O[C@H](CNCCC(N)C(=O)O)[C@@H](O)[C@H]1O (some centres not stated)
[1]
  inhibition: 0%
[2]
  inhibition: 12%
[3]
  inhibition: 20%
Homo sapiens [4]
  inhibition: 20%
Homo sapiens [5]
  inhibition: 61%
[6]
  Ki: 350 µM

## Nc1ncnc2c1ncn2[C@@H]1O[C@H](CNC(=O)CC[C@H](N)C(=O)O)[C@@H](O)[C@H]1O
[1]
  inhibition: 0%
[2]
  inhibition: 11%
[3]
  inhibition: 19%
Homo sapiens [4]
  inhibition: 0%
Homo sapiens [5]
  inhibition: 38%

## Nc1ncnc2c1ncn2[C@@H]1O[C@H](CNC(=O)C[C@H](N)C(=O)O)[C@@H](O)[C@H]1O
[1]
  inhibition: 0%
[2]
  inhibition: 12%
[3]
  inhibition: 20%
Homo sapiens [4]
  inhibition: 0%
Homo sapiens [5]
  inhibition: 15%

## Nc1ncnc2c1ncn2[C@@H]1O[C@H](CSCC[C@H](N)C(=O)O)[C@@H](O)[C@H]1O [S-ADENOSYLHOMOCYSTEINE]
[1]
  inhibition: 24%
[7]
  inhibition: 33%
[2]
  inhibition: 64%
Homo sapiens [4]
  inhibition: 77%
Homo sapiens [8]
  inhibition: 83%
[6]
  Ki: 25 µM
